Active and inactive are the calls of the source. No cut-off for these calls is given here.

The subject of one data set is MDA-MB-453. In words: Antiproliferative activity in human MDA-MB-453 cells assessed as increase in SA-beta-gal positive cells at 2 uM for 5 days by SA-beta-gal staining analysis. The settings on record: time 5.0 day. The data set is classed as functional, cell-based. In a few lines: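 GSK343 2 µM or DMSO for 5 days, then chromogenic SA-β-gal staining and counting of positive cells. Triplicate; mean ± SD.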

Data set [1] deals with MDA-MB-436. The data set can be described thus: Cytotoxicity against human MDA-MB-436 cells assessed as killing of cells at 2 uM in presence of adriamycin. The data set is classed as functional, cell-based. In a few lines: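 Viability after a range of adriamycin concentrations given alone or together with 2 µM GSK343, measured by Guava ViaCount; mean ± SD.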
Data set [2] has as its system MDA-MB-231. The data set can be described thus: Effect on human MDA-MB-231 cells expressing shTET1 assessed as reduction in cyclinA by immunoblot analysis. Format: functional, cell-based. In general terms: A western blot detects proteins with antibodies after separation by electrophoresis.
For data set [3], the system named is MDA-MB-436. The data set can be described thus: Effect on human MDA-MB-436 cells expressing shTET1 assessed as reduction in cyclinA by immunoblot analysis. The data set is classed as functional, cell-based.
Data set [4] has as its system MDA-MB-231. In words: Downregulation of EZH2 transcription in human MDA-MB-231 cells at 2 uM for 2 days by immunoblot analysis. The data set is classed as functional, cell-based. The conditions noted are these: time 2.0 day.
Data set [5] relates to MDA-MB-436. In words: Induction of cell cycle arrest in human MDA-MB-436 cells assessed as accumulation of cells at S phase measured at 2 uM by BrdU/PI staining based flow cytometric analysis (reference value: 39.5%). The data set is classed as functional. A general note: A flow cytometer gives signals particle by particle.
In data set [6] the test system is MDA-MB-231. In words: Antiproliferative activity against human MDA-MB-231 cells assessed as downregulation of PCNA by immunoblot analysis. The data set is classed as functional, cell-based. In a few lines:
(§1)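 Cells exposed to GSK343 at 2 µM (standard level unless stated otherwise), lysed and immunoblotted; α-tubulin and total H3 as loading controls.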

Another data set concerns BT-474. The data set can be described thus: Antiproliferative activity against human BT-474 cells assessed as increase in global H3K9me3 expression level by immunoblot analysis. Format: toxicity, cell-based. In a few lines:
as §1

On to `CCCc1cc(C)[nH]c(=O)c1CNC(=O)c1cc(-c2ccnc(N3CCN(C)CC3)c2)cc2c1cnn2C(C)C`, for which the result with MDA-MB-453, in the data set on MDA-MB-436 [1], in the data set with MDA-MB-231 [4] and in the data set on MDA-MB-231 [6] was Active. In addition, the result with MDA-MB-231 [2] and in the data set on MDA-MB-436 [3] was inactive. In addition, the figures for the Activity in the data set with MDA-MB-436 [5] and in the data set on BT-474 were 15.2% and “Non-Toxic”, respectively.

These data come from ChEMBL document CHEMBL5715960, “Epigenetic Co-Deregulation of EZH2/TET1 is a Senescence-Countering, Actionable Vulnerability in Triple-Negative Breast Cancer” (Theranostics, 2019).
